The values below come from ChEMBL document CHEMBL4346667 (Eur J Med Chem, 2019).

Calls of active or inactive are those of the source. The rule behind the calls is not given here. Some results are limits rather than exact numbers.

In assay [1] the test system is L02. Nature of the assay: Antiproliferative activity against human HL7702 cells assessed as reduction in cell viability after 48 hrs by MTT assay. Type of assay: functional, cell-based. The following applies: L02, 48 h. An outline of the steps:
(§1)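 Cells grown at 37 °C, 5% CO2; HeLa, HepG2, H8, HL7702 in RPMI 1640 + 10% fetal calf serum, others in high-glucose DMEM + 10% fetal calf serum. Log-phase cells seeded at 4000-12000/well by doubling time. Attached cells were given 10-fold dilutions, 100 µM to 10 nM (DMSO 0.1% v/v), for 48 h. MTT (2 mg/mL) 4 h, formazan in DMSO, A492. IC50 from triplicate means.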
A general note: Tetrazolium assays rely on reduction of a dye to a coloured formazan, in cell work by metabolically active cells.

For assay [2], the system named is HepG2. Nature of the assay: Antiproliferative activity against human HepG2 cells assessed as reduction in cell viability after 48 hrs by MTT assay. It counts as functional, cell-based. The following applies: HepG2, 48 h. An outline of the steps:
as §1

The subject of assay [3] is HeLa. The experiment in a line: Antiproliferative activity against human HeLa cells assessed as reduction in cell viability after 48 hrs by MTT assay. Type of assay: functional, cell-based. The gist of the method: as §1
A short description of assay [4]: Antiproliferative activity against human H8 cells assessed as reduction in cell viability after 48 hrs by MTT assay. Type of assay: functional, cell-based. The gist of the method:
as §1

Assay [5] has as its system A549. The experiment in a line: Antiproliferative activity against human A549 cells assessed as reduction in cell viability after 48 hrs by MTT assay. The following applies: A549, 48 h. Type of assay: functional, cell-based. An outline of the steps: as §1
Assay [6] deals with MRC5. The experiment in a line: Antiproliferative activity against human MRC5 cells assessed as reduction in cell viability after 48 hrs by MTT assay. The following applies: MRC5, 48 h. It counts as functional, cell-based. The gist of the method:
as §1

Assay [7] relates to MCF7. Nature of the assay: Antiproliferative activity against human MCF7 cells assessed as reduction in cell viability after 48 hrs by MTT assay. It counts as functional, cell-based. The following applies: MCF7, 48 h. An outline of the steps:
as §1

For assay [8], the system named is HMEC. The experiment in a line: Antiproliferative activity against human HMEC cells assessed as reduction in cell viability after 48 hrs by MTT assay. Type of assay: functional, cell-based. An outline of the steps:
as §1

Assay [9] in a line: Binding affinity to alpha/beta tubulin complex (unknown origin). More on the design: species or system Homo sapiens. The gist of the method:
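SPR assay: tubulin immobilized up to 800 mDeg (response units). Ligands were diluted two-fold from 80 µM to 2.5 µM in PBS with 0.5% (v/v) DMSO and injected at 60 µL/min for 300 s. Running buffer was PBS with 0.5% DMSO, at 25°C.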

Assay [10] deals with Tubulin (Homo sapiens) (UniProt P68371+Q9H4B7+P0DPH7+P68366+Q13509+Q71U36+P04350+Q3ZCM7+P07437+P68363+Q9BQE3+Q6PEY2+Q13885+Q9BVA1+Q9BUF5). Nature of the assay: Inhibition of tubulin polymerization in human HeLa cells assessed as contracted and rounded cells with disordered abnormal spindles and chromosomal misalignment at 500 nM after 24 hrs by immunofluorescence based confocal microscopy. It counts as cell-based. An outline of the steps: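 HeLa cells on glass coverslips were treated for 24 h at 25, 250 or 500 nM. They were fixed in 4% paraformaldehyde for 1 h and permeabilised with 0.2% Triton X-100 for 20 min. Cells were imaged by fluorescence and confocal microscopy.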

Regarding `COc1cc([C@@H]2c3cc4c(cc3[C@@H](Nc3ccc5cccnc5c3)[C@H]3COC(=O)[C@H]23)OCO4)cc(OC)c1OC`, the IC50 – broadly, the concentration that inhibits the measured activity by half – in assay [1] was found to be 16.3 µM; in assay [2], 4100 nM; in assay [3] it was 3100 nM; in assay [4] it was 9.4 µM; in assay [5], 2300 nM; in [6], 25.6 µM. The IC50 came to 1400 nM in [7] and 73.5 µM in assay [8]. Besides, the affinity in assay [9] corresponds to a Ki of 120 nM.

`COc1cc2c(c(OC)c1OC)-c1ccc(OC)c(=O)cc1[C@@H](NC(C)=O)CC2` [COLCHICINE]: the IC50 in [1] amounted to 9.2 µM; in [2], 5800 nM; in assay [3], 10200 nM; in assay [4] it was 6.1 µM; in [5], 9700 nM; in assay [6] it was 6.2 µM. In addition, the IC50 in [7] is 14300 nM; in assay [8], 8.1 µM. Moreover, the Ki (usually a measure of affinity in units of concentration, obtained from inhibition or displacement) in assay [9] stood at 110 nM.

Take `COc1cc([C@@H]2c3cc4c(cc3[C@@H](Nc3ccc5[nH]ccc5c3)[C@H]3COC(=O)[C@H]23)OCO4)cc(OC)c1OC`: the IC50 stood at 43.3 µM in assay [1]; 900 nM in [2]; 900 nM in assay [3]; 29.2 µM in [4]; 500 nM in assay [5]; 51.3 µM in assay [6]. Further, the figures for the IC50 in [7] and in assay [8] were 400 nM and 55.2 µM, respectively. In assay [9], this compound yielded a Ki of 100 nM.

Consider `COc1cc([C@@H]2c3cc4c(cc3[C@@H](Nc3cccc5[nH]ncc35)[C@H]3COC(=O)[C@H]23)OCO4)cc(OC)c1OC`, for which the IC50 in assay [1] stood at 41.4 µM; in assay [2], 1200 nM; in assay [3] it was 1800 nM; in [4], 25.6 µM; in [5], 2600 nM; in assay [6], 45.6 µM. In addition, the IC50 in [7] came to 3000 nM; in assay [8], 60.5 µM. Further, in assay [9], the Ki amounted to 20 nM.

For the compound `COc1cc([C@@H]2c3cc4c(cc3[C@@H](Nc3ccc5ncccc5c3)[C@H]3COC(=O)[C@H]23)OCO4)cc(OC)c1OC`, the IC50 stood at 64.3 µM in [1]; 800 nM in assay [2]; 700 nM in [3]; 80.2 µM in assay [4]; 300 nM in assay [5]; 22.5 µM in [6]. The IC50 in assay [7] came out at 600 nM; in assay [8], 89.2 µM. In addition, in assay [9], the affinity, expressed as Ki, was 110 nM.

For the compound `COc1cc([C@@H]2c3cc4c(cc3[C@@H](Nc3cccc5cccnc35)[C@H]3COC(=O)[C@H]23)OCO4)cc(OC)c1OC`, the IC50 in assay [1] stood at 37 µM; in [2] it was 4600 nM; in assay [3] it was 2700 nM; in [4], 89.6 µM; in assay [5] it was 1200 nM; in [6], 49.1 µM. The IC50 stood at 1000 nM in assay [7] and 39.2 µM in [8]. Affinity in assay [9] was put at a Ki of 190 nM.

Regarding `COc1cc([C@@H]2c3cc4c(cc3[C@@H](Nc3cccc5[nH]ccc35)[C@H]3COC(=O)[C@H]23)OCO4)cc(OC)c1OC`, the IC50 worked out at 33.6 µM in [1]; 1800 nM in assay [2]; 2100 nM in assay [3]; 29.2 µM in assay [4]; 2400 nM in assay [5]; 32.4 µM in [6]. The IC50 came out at 1300 nM in assay [7] and 64.2 µM in [8]. Further, the Ki in assay [9] came out at 100 nM.

For `COC(=O)Nc1nc2cc(C(=O)c3cccs3)ccc2[nH]1` [NOCODAZOLE], the IC50 in assay [1] amounted to 13.5 µM; in assay [2], 400 nM; in assay [3], 300 nM; in assay [4] it was 18 µM; in assay [5], 200 nM; in [6], 15.3 µM. Besides, the IC50 is 200 nM in [7] and 11.5 µM in [8]. In addition, the inhibition result in [10] is “Active”.

`COc1cc([C@@H]2c3cc4c(cc3[C@@H](Nc3cccc5cn[nH]c35)[C@H]3COC(=O)[C@H]23)OCO4)cc(OC)c1OC`: the IC50 came to 29.4 µM in assay [1]; 6300 nM in assay [2]; 2500 nM in assay [3]; 19.5 µM in assay [4]; 5400 nM in [5]; 35.5 µM in [6]. The figures for the IC50 in assay [7] and in [8] were 2700 nM and 43.3 µM, respectively. This compound also yielded a Ki in assay [9] of 120 nM.

Take `COc1cc([C@@H]2c3cc4c(cc3[C@H](O)[C@H]3COC(=O)[C@H]23)OCO4)cc(OC)c1OC` [PODOFILOX]: the IC50 in assay [1] turned out to be 5 µM; in assay [2], 2400 nM; in assay [3], 6900 nM; in assay [4], 8.4 µM; in [5] it was 2600 nM; in assay [6] it was 10.6 µM. The IC50 in assay [7] came to 2400 nM; in [8], 5.6 µM. Also, the inhibition result in [10] is “Active”. Besides, the Ki in assay [9] worked out at 270 nM.

Regarding `COc1cc([C@@H]2c3cc4c(cc3[C@@H](Nc3cccc5ncccc35)[C@H]3COC(=O)[C@H]23)OCO4)cc(OC)c1OC`, the IC50 was 89.8 µM in assay [1]; over 100000 nM in assay [2]; over 100000 nM in assay [3]; 94.2 µM in assay [4]; over 100000 nM in [5]; 70.8 µM in assay [6]. The IC50 is over 100000 nM in assay [7] and 79.8 µM in assay [8]. In addition, in [9], the Ki was 60 nM.

As for `COc1cc([C@@H]2c3cc4c(cc3[C@@H](Nc3ccc5cn[nH]c5c3)[C@H]3COC(=O)[C@H]23)OCO4)cc(OC)c1OC`, the IC50 in assay [1] stood at 38.4 µM; in [2], 1900 nM; in assay [3], 800 nM; in assay [4], 65.5 µM; in assay [5], 1000 nM; in assay [6], 53.6 µM. Besides, the IC50 was found to be 800 nM in [7] and 52.5 µM in [8]. The compound further registered a Ki in assay [9] of 30 nM.

Regarding `COc1cc([C@@H]2c3cc4c(cc3[C@@H](Nc3cccc5cc[nH]c35)[C@H]3COC(=O)[C@H]23)OCO4)cc(OC)c1OC`, the IC50 came to 30.5 µM in assay [1]; 2500 nM in [2]; 3800 nM in [3]; 19.4 µM in assay [4]; 2200 nM in assay [5]; 38.5 µM in [6]. The IC50 in assay [7] was 4800 nM; in assay [8] it was 45.5 µM. The compound also returned a Ki in assay [9] of 50 nM.
